Experimental findings from ChEMBL document CHEMBL4513216, “Probing the Open Global Health Chemical Diversity Library for Multistage-Active Starting Points for Next-Generation Antimalarials” (ACS Infect Dis, 2020) are described below.

The data set can be described thus: Toxicity liver stage against HepG2, at 10uM. The settings on record: human, HepG2-A16-CD81EGFP cells; read-out: INHIBITION
It is filed as cell-based. Further details: test concentration 10 uM, cell line HepG2-A16-CD81EGFP. The gist of the method:
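Uninfected HepG2-A16-CD81EGFP cells, 3 × 10^3 per well, 1536-well, plated on prespotted compound at 10 μM final, parasite-free screening media added to match infected plates; puromycin 10 μM positive, DMSO 0.5% negative; run in parallel with 48 h PbLuc assay at 37 °C, 5% CO2; viability by CellTiter-Glo luminescence, normalized to controls.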
Turning to `COc1ccc(CN(C)C(=O)CSc2nnc(N)s2)c(OC)c1OC`, the cytotoxicity at 10 µM was 7.59%. With `N#Cc1cccnc1N1CCN(C(=O)CCC(=O)c2cccs2)CC1` the figure was -8.7%.

Turning to `COc1ccc(NC(=O)Cn2nc(C)ccc2=O)cc1OC`, the cytotoxicity at 10 µM is 1.57%.

As for `COC(=O)c1ccc(OC)c(Cn2cc(N)cn2)c1`, the cytotoxicity at 10 µM is -7.8%. As for `Nc1nc(C2CCN(C(=O)c3cnco3)CC2)cs1`, the cytotoxicity at 10 µM was -3%.

With `Cc1nc(Nc2ncccn2)cc(C2CCCN2Cc2ncc[nH]2)n1` (stereo unspecified), the cytotoxicity at 10 µM is -15.3%. Take `Cc1ncsc1CN1C[C@@H](O)[C@](O)(CNC(=O)c2ccccn2)C1`: the cytotoxicity at 10 µM is -0.973%. To `COc1cc(F)ccc1NC(=O)NCCNC(=O)OC(C)(C)C` belongs -3.97%; to `CC(C)CC1(C(=O)NCCc2nncn2C2CC2)CCC1`, -1.06%; to `O=C(CNC(=O)C1(c2ccc(F)cc2F)CCC1)Nc1cccnc1`, -5.82%. To `N#Cc1ccc(CN2CCCCC2Cn2cncn2)cc1` (stereo unspecified) belongs -1.05%.

Turning to `NC(=O)C(NC(=O)CSCc1ccc(Cl)s1)c1ccccc1` (stereo unspecified), the cytotoxicity at 10 µM was found to be 9.12%. To `CCCN(CC(=O)N(C)C)C(=O)c1ccc(-c2nc(C)cs2)cc1` belongs -15.7%; to `Cc1cc(Br)ccc1CNC(=O)C1(O)CCSCC1`, 8.88%. To `COC(=O)CN(C(=O)c1ccco1)c1cccc(F)c1` belongs -4.81%; to `CC(C)(C)CC(=O)NCC(=O)NS(=O)(=O)c1cccnc1`, -3.13%; to `O=C1CC2(CCSC2)C(=O)N1CCCc1ccccc1` (stereo unspecified), 6.43%. `Cn1c(NCCC(=O)N2CCCC2)c(C#N)c(=O)n(C)c1=O`: the cytotoxicity at 10 µM was -9.28%. To `CCN1CCC(NC(=O)CN2CCCC2Cn2cccn2)CC1` (stereo unspecified) belongs 1.98%; to `CN(C)C(=O)Cc1nc(CN2CCCCC2Cn2cncn2)cs1` (stereo unspecified), -0.868%. In the case of `COc1cc(S(=O)(=O)Nc2cn[nH]c2)ccc1Br`, the cytotoxicity at 10 µM was -1.47%. To `COc1cccc(NC(C(N)=O)c2ccc(Br)cc2)c1` (stereo unspecified) belongs 11.3%. In the case of `COCc1nc(CNc2cccc(-c3csc(C)n3)c2)cs1`, the cytotoxicity at 10 µM was determined as 1.98%. To `O=C(Nc1ccccc1C(=O)N1CCCC1)NC1CCOCC1` belongs -3.27%. To `CN1CCN(C(=O)C2CC=CC2)c2ccccc21` belongs 14.9%. To `Cc1cccc(NS(=O)(=O)c2cnn(C)c2)c1C#N` belongs -0.655%; to `CN(Cc1ccc(F)cc1F)CC(C)(CO)CO`, -2.52%; to `CSC1(CNC(=O)N(C)Cc2ccc(Cl)s2)CCOCC1`, 8.08%. In the case of `CN1N=C(C(=O)N(Cc2ccco2)C2CC2)CCC1=O`, the cytotoxicity at 10 µM is -2.62%.

As for `O=c1[nH]c(-c2ccncc2)ncc1-c1ccnc(N2CCOCC2)n1`, the cytotoxicity at 10 µM was -1.2%. With `CCn1ccnc1CN(C)c1nc(-c2ccc(Cl)cc2)nc2c1CNC2` the figure was -12.7%. Turning to `Cc1n[nH]c(CN2CCN(Cc3ccccc3)[C@@H]3CS(=O)(=O)C[C@@H]32)n1`, the cytotoxicity at 10 µM was -7.42%.

For the compound `COc1ccc(CN2CCCC3(CC2)CNC(=O)O3)cc1OC` (stereo unspecified), the cytotoxicity at 10 µM was 5.75%. With `CC(=O)N1CCC(NC(C)c2cnn(-c3ccc(F)cc3F)c2C)CC1` (stereo unspecified) the figure was -6.4%; with `Cc1cccc(CN2CCC(NS(C)(=O)=O)CC2)n1`, 9.87%; with `Cc1nn(C)c(C)c1CN(CCO)C(=O)C1COc2ccccc2C1` (stereo unspecified), -8.07%. In the case of `Cc1ccccc1C1(C(=O)NCCN(C)C)CCOCC1`, the cytotoxicity at 10 µM was -1.95%. To `CN(Cc1ccc(O)cc1)C(=O)NC1CCCN(c2ncccn2)C1` (stereo unspecified) belongs -9.63%; to `COc1cc(CN(CCCN(C)C)Cc2ccccn2)cc2c1OCO2`, 1.44%; to `CC(C)(CN)NS(=O)(=O)c1cccc(F)c1F`, -5.7%. To `CNC(=O)[C@@]12CCO[C@@H]1CCN(Cc1scnc1C)C2` belongs 6.12%.
